Measurements: ChEMBL document CHEMBL2331324, “Synthesis and biological evaluation of guanidino analogues of roscovitine” (Eur J Med Chem, 2013)

Key:
[1] = species on record: Homo sapiens; assay: Inhibition of recombinant VEGFR (unknown origin) assessed as residual activity using [gamma-33P]ATP as substrate at 1 uM
In short: (§1)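 Kinase panel screen with each compound at 1 µM, in duplicate. Reactions were started with [γ-33P]ATP (800 cpm/pmol) at 5, 20 or 50 µM, chosen per enzyme to be at or below its ATP Km. Reactions were stopped with phosphoric acid and spotted onto P81 filters. Results are given as residual kinase activity.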

[2] = target: Serine/threonine-protein kinase pim-1 (Homo sapiens) (UniProt P11309); assay: Inhibition of recombinant PIM1 (unknown origin) assessed as residual activity using [gamma-33P]ATP as substrate at 1 uM
In short: (§2)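 Selectivity panel run under previously published conditions. Screened at 1 μM in duplicate. Reactions started with [γ-33P]ATP (800 cpm/pmol) at 5, 20 or 50 μM, chosen to be at or below each enzyme's ATP Km. Stopped with phosphoric acid, spotted onto P81 filters. Result expressed as residual kinase activity.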

[3] = target: Serine/threonine-protein kinase STK11 (Homo sapiens) (UniProt Q15831); assay: Inhibition of recombinant LKB1 (unknown origin) assessed as residual activity using [gamma-33P]ATP as substrate at 1 uM; in short: as §2
[4] = target: Rho-associated protein kinase 2 (Homo sapiens) (UniProt O75116); assay: Inhibition of recombinant ROCK2 (unknown origin) assessed as residual activity using [gamma-33P]ATP as substrate at 1 uM; in short: as §2
[5] = target: Receptor-interacting serine/threonine-protein kinase 2 (Homo sapiens) (UniProt O43353); assay: Inhibition of recombinant RIPK2 (unknown origin) assessed as residual activity using [gamma-33P]ATP as substrate at 1 uM; in short: as §2
[6] = target: 3-phosphoinositide-dependent protein kinase 1 (Homo sapiens) (UniProt O15530); assay: Inhibition of recombinant PDK1 (unknown origin) assessed as residual activity using [gamma-33P]ATP as substrate at 1 uM
[7] = target: MAP kinase-activated protein kinase 5 (Homo sapiens) (UniProt Q8IW41); assay: Inhibition of recombinant PRAK (unknown origin) assessed as residual activity using [gamma-33P]ATP as substrate at 1 uM; in short: as §2
[8] = target: Serine/threonine-protein kinase 3 (Homo sapiens) (UniProt Q13188); assay: Inhibition of recombinant MST2 (unknown origin) assessed as residual activity using [gamma-33P]ATP as substrate at 1 uM; in short: as §2
Sequence of Serine/threonine-protein kinase 3 (Homo sapiens) (Q13188 whole entry): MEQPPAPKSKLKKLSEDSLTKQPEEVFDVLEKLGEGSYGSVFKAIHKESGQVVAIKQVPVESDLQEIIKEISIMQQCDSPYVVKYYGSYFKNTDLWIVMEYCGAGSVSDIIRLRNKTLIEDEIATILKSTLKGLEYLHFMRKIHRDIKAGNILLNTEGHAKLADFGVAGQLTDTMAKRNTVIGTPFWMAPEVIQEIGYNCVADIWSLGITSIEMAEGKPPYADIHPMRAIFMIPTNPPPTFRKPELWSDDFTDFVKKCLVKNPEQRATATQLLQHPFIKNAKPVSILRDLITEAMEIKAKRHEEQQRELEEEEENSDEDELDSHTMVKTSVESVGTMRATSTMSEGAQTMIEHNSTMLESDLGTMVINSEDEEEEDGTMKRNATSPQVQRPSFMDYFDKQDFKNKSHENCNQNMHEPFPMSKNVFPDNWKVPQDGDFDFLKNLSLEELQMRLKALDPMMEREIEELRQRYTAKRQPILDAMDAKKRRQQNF

[9] = target: Ephrin type-B receptor 4 (Homo sapiens) (UniProt P54760); assay: Inhibition of recombinant EPH-B4 (unknown origin) assessed as residual activity using [gamma-33P]ATP as substrate at 1 uM
In short: (§3)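 Recombinant kinase panel screened at 1 µM in duplicate. Reactions started with [γ-33P]ATP (800 cpm/pmol) at 5, 20 or 50 µM, chosen to sit at or below each enzyme's ATP Km. Stopped with phosphoric acid and spotted onto P81 filters. Result given as residual kinase activity.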

[10] = target: Serine/threonine-protein kinase MARK2 (Homo sapiens) (UniProt Q7KZI7); assay: Inhibition of recombinant MARK2 (unknown origin) assessed as residual activity using [gamma-33P]ATP as substrate at 1 uM; in short: as §2
[11] = target: Mitogen-activated protein kinase kinase kinase kinase 2 (Homo sapiens) (UniProt Q12851); assay: Inhibition of recombinant GCK (unknown origin) assessed as residual activity using [gamma-33P]ATP as substrate at 1 uM; in short: as §3
[12] = target: Serine/threonine-protein kinase Sgk1 (Homo sapiens) (UniProt O00141); assay: Inhibition of recombinant SGK1 (unknown origin) assessed as residual activity using [gamma-33P]ATP as substrate at 1 uM; in short: as §1
Sequence of Serine/threonine-protein kinase Sgk1 (Homo sapiens) (O00141 whole entry): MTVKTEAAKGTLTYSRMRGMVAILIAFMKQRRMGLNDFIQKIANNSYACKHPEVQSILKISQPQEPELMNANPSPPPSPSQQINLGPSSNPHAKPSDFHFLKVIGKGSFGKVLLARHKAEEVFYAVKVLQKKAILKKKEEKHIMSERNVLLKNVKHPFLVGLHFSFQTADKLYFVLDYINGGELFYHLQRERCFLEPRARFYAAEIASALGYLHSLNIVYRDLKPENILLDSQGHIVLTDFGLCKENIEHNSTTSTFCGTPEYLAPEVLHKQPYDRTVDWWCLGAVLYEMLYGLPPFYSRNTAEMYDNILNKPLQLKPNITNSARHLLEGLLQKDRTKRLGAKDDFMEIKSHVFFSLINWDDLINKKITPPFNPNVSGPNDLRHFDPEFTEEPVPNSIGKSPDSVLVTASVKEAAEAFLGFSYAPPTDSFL

[13] = target: Mitogen-activated protein kinase kinase kinase 9 (Homo sapiens) (UniProt P80192); assay: Inhibition of recombinant MLK1 (unknown origin) assessed as residual activity using [gamma-33P]ATP as substrate at 1 uM; in short: as §2
Sequence of Mitogen-activated protein kinase kinase kinase 9 (Homo sapiens) (P80192 whole entry, looked up): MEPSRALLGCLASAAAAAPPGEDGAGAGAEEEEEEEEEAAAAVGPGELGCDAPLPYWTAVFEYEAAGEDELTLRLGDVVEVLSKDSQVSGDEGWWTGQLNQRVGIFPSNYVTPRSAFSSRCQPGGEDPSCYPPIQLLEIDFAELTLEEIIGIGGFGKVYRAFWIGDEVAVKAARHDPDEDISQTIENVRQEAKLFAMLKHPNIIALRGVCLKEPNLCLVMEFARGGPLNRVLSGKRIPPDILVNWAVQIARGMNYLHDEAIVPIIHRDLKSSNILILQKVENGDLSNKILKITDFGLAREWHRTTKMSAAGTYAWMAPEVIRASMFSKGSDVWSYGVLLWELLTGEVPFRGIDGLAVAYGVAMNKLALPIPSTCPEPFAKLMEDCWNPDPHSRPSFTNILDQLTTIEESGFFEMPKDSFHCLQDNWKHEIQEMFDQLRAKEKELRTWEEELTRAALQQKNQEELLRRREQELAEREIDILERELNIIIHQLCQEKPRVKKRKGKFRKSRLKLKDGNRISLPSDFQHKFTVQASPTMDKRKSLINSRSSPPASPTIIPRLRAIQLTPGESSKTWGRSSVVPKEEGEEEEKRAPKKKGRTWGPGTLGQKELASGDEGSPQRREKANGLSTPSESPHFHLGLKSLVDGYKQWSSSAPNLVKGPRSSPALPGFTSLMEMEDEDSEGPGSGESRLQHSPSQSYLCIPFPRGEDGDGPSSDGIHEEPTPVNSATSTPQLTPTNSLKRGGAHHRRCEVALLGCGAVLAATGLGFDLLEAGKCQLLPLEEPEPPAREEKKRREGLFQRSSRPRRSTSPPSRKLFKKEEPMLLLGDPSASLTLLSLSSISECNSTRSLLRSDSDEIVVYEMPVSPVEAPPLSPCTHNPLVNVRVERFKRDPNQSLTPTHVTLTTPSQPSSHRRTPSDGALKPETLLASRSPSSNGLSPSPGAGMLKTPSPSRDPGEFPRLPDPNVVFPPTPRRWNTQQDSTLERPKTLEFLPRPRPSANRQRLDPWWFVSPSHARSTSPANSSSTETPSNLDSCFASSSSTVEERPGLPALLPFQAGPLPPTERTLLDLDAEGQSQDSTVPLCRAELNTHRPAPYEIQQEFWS

[14] = species on record: Homo sapiens; assay: Inhibition of recombinant PKA (unknown origin) assessed as residual activity using [gamma-33P]ATP as substrate at 1 uM; in short: as §2
[15] = target: Tyrosine-protein kinase Yes (Homo sapiens) (UniProt P07947); assay: Inhibition of recombinant YES1 (unknown origin) assessed as residual activity using [gamma-33P]ATP as substrate at 1 uM; in short: as §1
[16] = target: Aurora kinase A (Homo sapiens) (UniProt O14965); assay: Inhibition of recombinant AURA (unknown origin) assessed as residual activity using [gamma-33P]ATP as substrate at 1 uM; in short: as §3
[17] = target: Ephrin type-B receptor 1 (Homo sapiens) (UniProt P54762); assay: Inhibition of recombinant EPH-B1 (unknown origin) assessed as residual activity using [gamma-33P]ATP as substrate at 1 uM; in short: as §3
Sequence of Ephrin type-B receptor 1 (Homo sapiens) (P54762 whole entry): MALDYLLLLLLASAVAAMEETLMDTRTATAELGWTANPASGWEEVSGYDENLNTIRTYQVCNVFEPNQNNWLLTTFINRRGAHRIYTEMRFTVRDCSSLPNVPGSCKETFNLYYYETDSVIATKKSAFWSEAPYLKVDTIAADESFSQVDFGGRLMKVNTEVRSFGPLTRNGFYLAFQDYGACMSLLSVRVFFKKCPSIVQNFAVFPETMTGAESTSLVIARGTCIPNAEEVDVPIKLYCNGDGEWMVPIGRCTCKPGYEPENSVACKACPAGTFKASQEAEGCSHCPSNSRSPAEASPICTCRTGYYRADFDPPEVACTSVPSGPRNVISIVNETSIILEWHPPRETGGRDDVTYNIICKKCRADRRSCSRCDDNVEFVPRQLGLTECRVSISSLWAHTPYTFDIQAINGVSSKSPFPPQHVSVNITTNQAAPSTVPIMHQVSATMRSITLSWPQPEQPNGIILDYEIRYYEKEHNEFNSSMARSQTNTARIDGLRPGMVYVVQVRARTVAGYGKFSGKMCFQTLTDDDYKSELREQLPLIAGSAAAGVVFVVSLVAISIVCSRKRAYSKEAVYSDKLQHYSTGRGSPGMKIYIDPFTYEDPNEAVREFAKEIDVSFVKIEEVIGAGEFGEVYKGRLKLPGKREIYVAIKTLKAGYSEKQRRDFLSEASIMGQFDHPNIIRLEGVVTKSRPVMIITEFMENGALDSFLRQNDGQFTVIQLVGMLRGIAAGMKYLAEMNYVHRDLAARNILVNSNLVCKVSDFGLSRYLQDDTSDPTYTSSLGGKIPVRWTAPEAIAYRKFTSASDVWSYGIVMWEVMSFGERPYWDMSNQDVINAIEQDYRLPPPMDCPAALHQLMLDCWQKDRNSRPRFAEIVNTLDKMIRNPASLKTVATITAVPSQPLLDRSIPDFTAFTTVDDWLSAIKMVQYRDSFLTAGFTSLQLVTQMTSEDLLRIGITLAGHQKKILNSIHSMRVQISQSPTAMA

[18] = target: Serine/threonine-protein kinase TBK1 (Homo sapiens) (UniProt Q9UHD2); assay: Inhibition of recombinant TBK1 (unknown origin) assessed as residual activity using [gamma-33P]ATP as substrate at 1 uM; in short: as §1
[19] = target: Fibroblast growth factor receptor 1 (Homo sapiens) (UniProt P11362); assay: Inhibition of recombinant FGF-R1 (unknown origin) assessed as residual activity using [gamma-33P]ATP as substrate at 1 uM; in short: as §3
Sequence of Fibroblast growth factor receptor 1 (Homo sapiens) (P11362 22-822 limits assumed): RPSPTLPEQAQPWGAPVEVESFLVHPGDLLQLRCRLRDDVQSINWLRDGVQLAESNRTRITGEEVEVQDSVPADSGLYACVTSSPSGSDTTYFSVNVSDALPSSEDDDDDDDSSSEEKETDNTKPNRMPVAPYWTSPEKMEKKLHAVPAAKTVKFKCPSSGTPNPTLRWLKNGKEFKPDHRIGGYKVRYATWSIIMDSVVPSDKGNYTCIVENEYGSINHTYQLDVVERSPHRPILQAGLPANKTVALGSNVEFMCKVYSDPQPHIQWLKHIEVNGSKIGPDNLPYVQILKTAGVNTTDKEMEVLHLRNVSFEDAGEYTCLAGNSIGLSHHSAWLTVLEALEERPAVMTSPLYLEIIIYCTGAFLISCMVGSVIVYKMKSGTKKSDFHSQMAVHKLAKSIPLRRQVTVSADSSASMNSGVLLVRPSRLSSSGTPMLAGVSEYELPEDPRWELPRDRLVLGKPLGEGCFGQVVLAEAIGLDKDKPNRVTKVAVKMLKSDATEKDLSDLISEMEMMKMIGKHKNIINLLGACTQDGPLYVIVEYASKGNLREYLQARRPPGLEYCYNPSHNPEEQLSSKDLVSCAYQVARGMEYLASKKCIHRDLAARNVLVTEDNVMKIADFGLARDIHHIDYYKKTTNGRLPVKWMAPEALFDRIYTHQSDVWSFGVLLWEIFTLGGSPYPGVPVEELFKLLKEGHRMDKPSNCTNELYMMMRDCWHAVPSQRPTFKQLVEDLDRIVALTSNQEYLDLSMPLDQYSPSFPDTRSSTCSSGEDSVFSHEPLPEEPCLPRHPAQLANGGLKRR

[20] = target: Cyclin-dependent kinase 2/cyclin A (Homo sapiens) (UniProt P24941+P20248+P78396); assay: Inhibition of recombinant CDK2/cyclin A (unknown origin) assessed as residual activity using [gamma-33P]ATP as substrate at 1 uM; format: protein-complex assay
In short: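 CDK2/cyclin A included in the radiometric panel at 1 µM in duplicate. Reactions started with [γ-33P]ATP (800 cpm/pmol) at 5, 20 or 50 µM, at or below the enzyme's ATP Km. Stopped with phosphoric acid, spotted onto P81 filters; result given as residual kinase activity.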

[21] = target: Death-associated protein kinase 1 (Homo sapiens) (UniProt P53355); assay: Inhibition of recombinant DAPK1 (unknown origin) assessed as residual activity using [gamma-33P]ATP as substrate at 1 uM; in short: as §3
[22] = target: MAP kinase-activated protein kinase 3 (Homo sapiens) (UniProt Q16644); assay: Inhibition of recombinant MAPKAPK3 (unknown origin) assessed as residual activity using [gamma-33P]ATP as substrate at 1 uM; in short: as §2
[23] = target: Dual specificity protein kinase CLK2 (Homo sapiens) (UniProt P49760); assay: Inhibition of recombinant CLK2 (unknown origin) assessed as residual activity using [gamma-33P]ATP as substrate at 1 uM; in short: as §3
[24] = target: Proto-oncogene tyrosine-protein kinase Src (Homo sapiens) (UniProt P12931); assay: Inhibition of recombinant SRC (unknown origin) assessed as residual activity using [gamma-33P]ATP as substrate at 1 uM; in short: as §1
Sequence of Proto-oncogene tyrosine-protein kinase Src (Homo sapiens) (P12931 2-536 limits assumed): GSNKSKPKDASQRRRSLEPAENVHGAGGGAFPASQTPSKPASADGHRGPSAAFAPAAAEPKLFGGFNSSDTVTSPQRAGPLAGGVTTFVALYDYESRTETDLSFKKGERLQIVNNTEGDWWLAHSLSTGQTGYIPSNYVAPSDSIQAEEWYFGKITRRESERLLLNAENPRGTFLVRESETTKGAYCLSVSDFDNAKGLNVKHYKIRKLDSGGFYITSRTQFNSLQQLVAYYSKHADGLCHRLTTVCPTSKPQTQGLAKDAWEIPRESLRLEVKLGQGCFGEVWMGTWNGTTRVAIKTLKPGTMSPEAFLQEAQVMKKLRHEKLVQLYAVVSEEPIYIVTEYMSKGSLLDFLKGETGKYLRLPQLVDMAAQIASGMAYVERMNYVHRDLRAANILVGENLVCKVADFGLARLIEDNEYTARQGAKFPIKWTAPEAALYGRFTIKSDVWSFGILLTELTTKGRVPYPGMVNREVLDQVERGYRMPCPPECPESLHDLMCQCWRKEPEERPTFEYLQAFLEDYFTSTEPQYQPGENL

[25] = target: RAC-alpha serine/threonine-protein kinase (Homo sapiens) (UniProt P31749); assay: Inhibition of recombinant PKB alpha (unknown origin) assessed as residual activity using [gamma-33P]ATP as substrate at 1 uM; in short: as §2
Sequence of RAC-alpha serine/threonine-protein kinase (Homo sapiens) (P31749 whole entry): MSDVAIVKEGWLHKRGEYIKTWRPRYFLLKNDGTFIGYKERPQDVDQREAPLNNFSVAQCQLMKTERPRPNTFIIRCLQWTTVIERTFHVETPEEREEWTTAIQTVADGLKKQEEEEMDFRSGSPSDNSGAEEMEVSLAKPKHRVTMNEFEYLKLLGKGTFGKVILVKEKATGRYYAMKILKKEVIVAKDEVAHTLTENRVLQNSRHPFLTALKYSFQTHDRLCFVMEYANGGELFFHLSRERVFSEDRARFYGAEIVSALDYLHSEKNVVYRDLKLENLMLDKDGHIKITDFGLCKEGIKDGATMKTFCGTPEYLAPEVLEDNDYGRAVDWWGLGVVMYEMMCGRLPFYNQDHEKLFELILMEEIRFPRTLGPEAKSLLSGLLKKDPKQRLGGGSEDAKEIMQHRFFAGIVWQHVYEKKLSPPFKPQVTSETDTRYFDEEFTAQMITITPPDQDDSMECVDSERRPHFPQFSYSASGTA

[26] = target: Serine/threonine-protein kinase 26 (Homo sapiens) (UniProt Q9P289); assay: Inhibition of recombinant MST4 (unknown origin) assessed as residual activity using [gamma-33P]ATP as substrate at 1 uM; in short: as §2

SMILES: CC[C@H](CO)Nc1nc(NC(=N)N)c2ncn(C(C)C)c2n1
- Activity [1]: 6%
- Activity [2]: 85%
- Activity [3]: 13%
- Activity [4]: 61%
- Activity [5]: 72%
- Activity [6]: 68%
- Activity [7]: 76%
- Activity [8]: 35%
- Activity [9]: 6%
- Activity [10]: 45%
- Activity [11]: 15%
- Activity [12]: 60%
- Activity [13]: 25%
- Activity [14]: 90%
- Activity [15]: 13%
- Activity [16]: 39%
- Activity [17]: 8%
- Activity [18]: 92%
- Activity [19]: 4%
- Activity [20]: 5%
- Activity [21]: 54%
- Activity [22]: 80%
- Activity [23]: 4%
- Activity [24]: 22%
- Activity [25]: 99%
- Activity [26]: 42%

SMILES: CC[C@@H](CO)Nc1nc(NC(=N)N)c2ncn(C(C)C)c2n1
- Activity [1]: 4%
- Activity [2]: 71%
- Activity [3]: 16%
- Activity [4]: 65%
- Activity [5]: 76%
- Activity [6]: 62%
- Activity [7]: 74%
- Activity [8]: 43%
- Activity [9]: 6%
- Activity [10]: 62%
- Activity [11]: 10%
- Activity [12]: 51%
- Activity [13]: 31%
- Activity [14]: 83%
- Activity [15]: 11%
- Activity [16]: 30%
- Activity [17]: 7%
- Activity [18]: 90%
- Activity [19]: 5%
- Activity [20]: 7%
- Activity [21]: 36%
- Activity [22]: 78%
- Activity [23]: 4%
- Activity [24]: 6%
- Activity [25]: 107%
- Activity [26]: 40%
